Bounds are passed on as bounds.

The record followed here is ChEMBL document CHEMBL2321820, “Discovery of HSD-621 as a Potential Agent for the Treatment of Type 2 Diabetes” (ACS Med Chem Lett, 2013).

Data set [1] is filed under the species Mus musculus. As to the kind of experiment: Toxicity in C57B6 DIO mouse assessed as body weight gain at after 31 days. Particulars: in vivo, po, 744 h.
The target of data set [2] is T1, 11-beta-hydroxysteroid dehydrogenase 1 (Mus musculus, UniProt P50172). The data set can be described thus: Inhibition of mouse 11beta-HSD1 expressed in CHO cells […] incubated for 30 mins prior to substrate addition measured after 120 mins by chemiluminescence assay in presence of 10% human serum. Format: cell-based. In a few lines:
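Cell-based assay with 10% (v/v) human serum in the culture medium. Run in duplicate, with 11-point 2-fold dilutions giving the IC50. Lower threshold was 10 nM.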

Data set [3] in a line: Half life in human liver microsomes. Format: ADME, Microsome.
Data set [4] concerns Mus musculus. As to the kind of experiment: Ex vivo inhibition of 11beta-HSD1 in C57B16 mouse epididymal fat assessed as conversion of [3H]-cortisone to [3H]-cortisol at 10 mg/kg, po after 5 hrs by HPLC analysis relative to vehicle-treated control. Format: functional. In a few lines: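 Mice were dosed orally at 10 mg/kg. Epididymal fat was collected 5 h after dosing for the ex vivo readout.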

Data set [5] can be described thus: Half life in mouse liver microsomes. Format: ADME, Microsome.
Data set [6] has as its target T1, 11-beta-hydroxysteroid dehydrogenase 1. The data set can be described thus: Inhibition of mouse 11beta-HSD1 expressed in CHO cells […] incubated for 30 mins prior to substrate addition measured after 120 mins by chemiluminescence assay. The format is cell-based. In a few lines:
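Cell-based assay run in duplicate. Compounds were tested as 11-point 2-fold dilutions, and IC50 was derived. Lower assay threshold was 10 nM.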

Data set [7] concerns the target 11-beta-hydroxysteroid dehydrogenase 1 (Homo sapiens, UniProt P28845). As to the kind of experiment: Inhibition of human 11beta-HSD1 expressed in CHO cells using cortisone as substrate incubated for 30 mins prior to substrate addition measured after 120 mins by chemiluminescence assay.
Another data set deals with Cytochrome P450 2C9 (Homo sapiens, UniProt P11712). The data set can be described thus: Inhibition of CYP2C9 (unknown origin). The format is ADME.
Data set [8] is described as follows: Oral bioavailability in C57B6 mouse at 10 mg/kg. Format: ADME, organism-based. The settings on record: in vivo. In a few lines:
(§1)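 Male C57B6 mice. IV dose of 2 mg/kg in 50% DMSO/50% PEG200. Oral dose of 10 mg/kg in 2% Tween/0.5% methyl cellulose in water. Values are PK parameters from the iv and po arms.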

Data set [9] is described as follows: AUC in C57B6 mouse at 2 mg/kg, iv. Also noted: dose 2 mg/kg, route intravenous. Particulars: plasma. Format: ADME, organism-based. In a few lines: as §1
Data set [10] in a line: Tmax in C57B6 mouse at 10 mg/kg, po. More on the design: dose 10 mg/kg, route oral. Format: ADME, organism-based. Particulars: in vivo. A digest of the protocol: as §1
Data set [11] can be described thus: Cmax in C57B6 mouse at 10 mg/kg, po. The settings on record: in vivo. Format: ADME, organism-based. Also noted: dose 10 mg/kg, route oral. In a few lines:
as §1

Data set [12] can be described thus: Volume of distribution at steady state in C57B6 mouse at 2 mg/kg, iv. Format: ADME, organism-based. More on the design: dose 2 mg/kg, route intravenous. Particulars: in vivo, read-out: Vdss. A digest of the protocol:
as §1

Data set [13] is described as follows: AUC in C57B6 mouse at 10 mg/kg, po. The format is ADME, organism-based. Also noted: dose 10 mg/kg, route oral. Particulars: plasma. A digest of the protocol: as §1
Data set [14] can be described thus: Half life in C57B6 mouse at 2 mg/kg, iv. The format is ADME, organism-based. The settings on record: in vivo. More on the design: dose 2 mg/kg, route intravenous. In a few lines: as §1
Data set [15] has as its target T2, 11-beta-hydroxysteroid dehydrogenase type 2 (Homo sapiens, UniProt P80365).
T2 sequence (P80365 whole entry): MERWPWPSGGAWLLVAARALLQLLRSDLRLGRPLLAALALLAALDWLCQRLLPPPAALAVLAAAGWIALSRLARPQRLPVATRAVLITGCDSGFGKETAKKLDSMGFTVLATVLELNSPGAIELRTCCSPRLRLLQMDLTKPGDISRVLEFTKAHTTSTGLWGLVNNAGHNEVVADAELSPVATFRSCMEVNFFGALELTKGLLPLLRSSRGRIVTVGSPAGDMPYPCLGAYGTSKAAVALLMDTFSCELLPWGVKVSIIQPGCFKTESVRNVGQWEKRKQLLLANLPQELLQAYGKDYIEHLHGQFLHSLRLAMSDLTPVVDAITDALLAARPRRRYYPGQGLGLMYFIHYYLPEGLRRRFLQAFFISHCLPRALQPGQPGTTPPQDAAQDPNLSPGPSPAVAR
As to the kind of experiment: Inhibition of human 11beta-HSD2 expressed in CHO cells using […] as substrate incubated for 30 mins prior to substrate addition measured after 120 mins by scintillation counting analysis. Format: cell-based.

The nature of data set [16]: Clearance in C57B6 mouse at 2 mg/kg, iv. The settings on record: in vivo. Format: ADME, organism-based. Also noted: dose 2 mg/kg, route intravenous. In a few lines:
as §1

The nature of data set [17]: Half life in C57B6 mouse at 10 mg/kg, po. Format: ADME, organism-based. Also noted: dose 10 mg/kg, route oral. The settings on record: in vivo. In a few lines: as §1

T1 sequence (P50172 whole entry): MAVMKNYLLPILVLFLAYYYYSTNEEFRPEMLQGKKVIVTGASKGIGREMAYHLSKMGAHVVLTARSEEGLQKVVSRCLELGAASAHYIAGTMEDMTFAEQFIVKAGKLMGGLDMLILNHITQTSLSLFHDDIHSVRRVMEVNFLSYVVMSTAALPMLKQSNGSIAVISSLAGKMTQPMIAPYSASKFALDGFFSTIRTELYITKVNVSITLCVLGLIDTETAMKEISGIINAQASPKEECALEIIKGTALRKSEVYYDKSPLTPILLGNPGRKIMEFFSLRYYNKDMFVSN
11-beta-hydroxysteroid dehydrogenase 1 (Homo sapiens, UniProt P28845), sequence (P28845 whole entry): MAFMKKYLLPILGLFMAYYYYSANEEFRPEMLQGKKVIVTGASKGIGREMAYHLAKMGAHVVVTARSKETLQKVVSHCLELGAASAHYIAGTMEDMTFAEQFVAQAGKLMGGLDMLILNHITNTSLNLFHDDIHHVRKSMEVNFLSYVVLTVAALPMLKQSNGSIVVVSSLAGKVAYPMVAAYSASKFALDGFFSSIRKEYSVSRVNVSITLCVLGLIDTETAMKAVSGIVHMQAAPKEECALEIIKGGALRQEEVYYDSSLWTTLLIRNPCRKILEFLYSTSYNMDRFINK
Cytochrome P450 2C9, sequence (P11712 whole entry): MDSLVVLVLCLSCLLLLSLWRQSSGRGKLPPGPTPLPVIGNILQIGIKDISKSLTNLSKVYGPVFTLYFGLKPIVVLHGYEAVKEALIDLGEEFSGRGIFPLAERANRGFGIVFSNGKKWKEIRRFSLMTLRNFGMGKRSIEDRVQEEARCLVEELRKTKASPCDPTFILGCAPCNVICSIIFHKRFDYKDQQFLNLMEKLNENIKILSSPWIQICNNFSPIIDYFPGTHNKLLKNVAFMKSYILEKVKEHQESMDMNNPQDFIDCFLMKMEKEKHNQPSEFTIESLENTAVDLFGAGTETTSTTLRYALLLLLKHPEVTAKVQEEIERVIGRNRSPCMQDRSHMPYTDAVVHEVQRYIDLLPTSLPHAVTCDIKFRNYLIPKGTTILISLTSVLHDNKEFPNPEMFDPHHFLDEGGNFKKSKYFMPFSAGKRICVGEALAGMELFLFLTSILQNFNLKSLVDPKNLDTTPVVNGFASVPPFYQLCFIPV

Turning to `CN(CCOc1ccc(CC2SC(=O)NC2=O)cc1)c1ccccn1` (configuration not stated) [ROSIGLITAZONE], the Activity result in the data set filed under Mus musculus [1] is recorded as “Non-toxic”.
As to `C[C@@H]1CN(c2ccc(F)cc2C(F)(F)F)CCN1S(=O)(=O)c1ccc([C@](O)(C(N)=O)C(F)(F)F)cc1`, the IC50 (in general, the concentration needed to halve the response being measured) was found to be 0.041 µM in data set [2] and 0.02 µM in data set [6]. The figures for the half-life in [3] and in [5] were 27 min and 30 min, respectively. The inhibition in vivo (as a rule, how much of the control response was suppressed) at 10 mg/kg in the data set with Mus musculus [4] was less than 10%.
For the compound `C[C@@H]1CN(c2ccc(F)cc2C(F)(F)F)CCN1S(=O)(=O)c1ccc([C@](C)(O)C(F)(F)F)s1`, the IC50 in data set [2], in data set [7] and in [6] was 0.01 µM throughout. Also, the half-life in [3] and in data set [5] was more than 30 min in each case. Moreover, the inhibition in vivo at 10 mg/kg in the data set with Mus musculus [4] is 5%.
Take `C[C@@H]1CN(c2ccc(F)cc2C(F)(F)F)CCN1S(=O)(=O)c1nc(C(C)(O)C(F)(F)F)n(C)n1` (some centres not stated): the IC50 in data set [2] was 1.39 µM; in data set [6], 0.165 µM. The half-life (as a rule, the time needed for the level to fall by half in the phase considered) came out at 10 min in data set [3] and 23 min in data set [5]. The inhibition in vivo at 10 mg/kg with Mus musculus [4] is 38%.
Take `C[C@@H]1CN(c2ccc(F)cc2C(F)(F)F)CCN1S(=O)(=O)c1ncc([C@](O)(C(N)=O)C(F)(F)F)s1`: the figures for the half-life in data set [3] and in data set [5] were 19 min and more than 30 min, respectively. For the same compound, the inhibition in vivo at 10 mg/kg with Mus musculus [4] stood at 17%.
For `C[C@@H]1CN(c2ccc(F)cc2C(F)(F)F)CCN1S(=O)(=O)c1ccc([C@](O)(C(N)=O)C(F)(F)F)s1`, the IC50 in data set [2] stood at 0.01 µM; in [7], 0.145 µM; in data set [6] it was 0.01 µM. Also, the half-life in data set [3] and in data set [5] was 18 min throughout. Also, in the data set with Mus musculus [4], the inhibition in vivo at 10 mg/kg was 50%.
In the case of `C[C@@H]1CN(c2ccc(C(N)=O)cc2C(F)(F)F)CCN1S(=O)(=O)c1ccc([C@@](C)(O)C(F)(F)F)s1`, the half-life in data set [3] and in data set [5] was 17 min each time. The “inhibition (INH)” value at Cytochrome P450 2C9 was “Active”. Besides, the inhibition in vivo at 10 mg/kg in the data set with Mus musculus [4] was found to be 87%.
`C[C@@H]1CN(c2ccc(F)cc2C(F)(F)F)CCN1S(=O)(=O)c1ccc(C(C)(O)C(F)(F)F)s1` (some centres not stated): the IC50 in data set [2] turned out to be 0.01 µM; in data set [7], 0.015 µM; in data set [6], 0.01 µM. Moreover, the half-life is more than 30 min in [3] and 17 min in data set [5]. In addition, the inhibition in vivo at 10 mg/kg in the data set with Mus musculus [4] came out at 44%.
Take `C[C@@H]1CN(c2ccc(C(N)=O)cc2C(F)(F)F)CCN1S(=O)(=O)c1ccc([C@](C)(O)C(F)(F)F)s1`: the half-life in data set [3] amounted to 10 min; in data set [5], 17 min. Moreover, the “inhibition (INH)” value against Cytochrome P450 2C9 is “Active”. Moreover, the inhibition in vivo at 10 mg/kg in the data set on Mus musculus [4] came out at 86%.
Regarding `C[C@@H]1CN(c2ccc(F)cc2C(F)(F)F)CCN1S(=O)(=O)c1cn(C)c(C(C)(O)C(F)(F)F)n1` (some centres not stated), the figures for the IC50 in data set [2] and in [6] were 0.018 µM and 0.077 µM, respectively. Further, the half-life came out at 10 min in data set [3] and 30 min in data set [5]. In the data set on Mus musculus [4], the inhibition in vivo at 10 mg/kg was found to be 33%.
As to `C[C@@H]1CN(c2ccc(F)cc2C(F)(F)F)CCN1S(=O)(=O)c1ccc([C@@](O)(C(N)=O)C(F)(F)F)cc1`, the IC50 in [2] is 0.048 µM; in data set [6] it was 0.04 µM. Besides, the half-life in data set [3] is 10 min; in [5], 30 min. In addition, the inhibition in vivo at 10 mg/kg in the data set on Mus musculus [4] was less than 10%.
With `C[C@@H]1CN(c2ccc(F)cc2C(F)(F)F)CCN1S(=O)(=O)c1ccc([C@@](C)(O)C(F)(F)F)s1`, the IC50 in [2] is 0.01 µM; in data set [7] it was 0.017 µM; in data set [6] it was 0.01 µM; in [15] it was more than 100 µM. For the same compound, the figures for the half-life in data set [3], in [5] and in data set [14] were more than 30 min, 17 min and 570 min, respectively. Besides, the bioavailability (as a rule, the share of a dose that reaches the circulation, judged against a reference dose that is usually intravenous) in data set [8] was determined as 19%. The figures for the AUC in [9] and in [13] were 3590 ng·h/mL and 3400 ng·h/mL, respectively. Besides, the Tmax (commonly the time from dosing to the highest level) in data set [10] was determined as 30 min. Besides, the Cmax (as a rule, the maximum level reached in the sampled fluid or tissue) in data set [11] turned out to be 449 ng/mL. For the same compound, the inhibition in vivo at 10 mg/kg with Mus musculus [4] was 80%. The Vd in data set [12] came out at 5.8 L/kg. The clearance (commonly a measure of how efficiently the substance is removed, as volume per time) in data set [16] is 9 mL/min/kg.
In the case of `C[C@@H]1CN(c2ccc(F)cc2C(F)(F)F)CCN1S(=O)(=O)c1ccc(C(O)(c2nnc[nH]2)C(F)(F)F)s1` (some centres not stated), the inhibition in vivo at 10 mg/kg with Mus musculus [4] was found to be 57%. In [5], this compound came in with a half-life of 26 min.
For the compound `C[C@@H]1CN(c2ccc(F)cc2C(F)(F)F)CCN1S(=O)(=O)c1cccc([C@@](O)(C(N)=O)C(F)(F)F)c1`, the IC50 in [2] is 0.01 µM; in data set [7], 0.023 µM; in data set [6] it was 0.01 µM; in data set [15] it was more than 100 µM. Further, the half-life in [17] is 168 min; in [3], 18 min; in data set [5] it was 30 min; in data set [14] it was 252 min. The compound further came in with a bioavailability in data set [8] of 46%. Besides, the AUC (in general, the area under the concentration-time curve, a measure of exposure) in data set [9] was found to be 6130 ng·h/mL; in data set [13] it was 14000 ng·h/mL. The Tmax in [10] turned out to be 120 min. The compound also displayed a Cmax in data set [11] of 1550 ng/mL. In the data set on Mus musculus [4], the inhibition in vivo at 10 mg/kg stood at 82%. Also, the Vd in data set [12] worked out at 1.8 L/kg. For the same compound, the clearance in data set [16] came to 5.4 mL/min/kg.
In the case of `C[C@@H]1CN(c2ccc(F)cc2C(F)(F)F)CCN1S(=O)(=O)c1ncc([C@@](O)(C(N)=O)C(F)(F)F)s1`, the half-life in data set [3] came out at 21 min; in data set [5], 18 min. The inhibition in vivo at 10 mg/kg in the data set on Mus musculus [4] worked out at 83%.
Regarding `C[C@@H]1CN(c2ccc(F)cc2C(F)(F)F)CCN1S(=O)(=O)c1cccc([C@](O)(C(N)=O)C(F)(F)F)c1`, the IC50 in data set [2] stood at 0.01 µM; in data set [7], 0.051 µM; in [6] it was 0.01 µM. Moreover, the half-life in [3] and in [5] was less than 2 min throughout. Also, the inhibition in vivo at 10 mg/kg with Mus musculus [4] amounted to 38%.
